Columns and labels:
[1] = folding enthalpy; higher = less favourable; fluorescence melt of hairpins on a sequencing array, two-state fit; details: sodium 0.088 M
Outline: (§1)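 Melting temperature and folding enthalpy were obtained by bootstrapped two-state fitting. Fits used Cy3 fluorescence of library hairpins with annealed Cy3 and quencher oligos on a sequenced MiSeq flow cell, imaged in 50 mM Na-HEPES pH 8.0, 25 mM NaCl in 2.5 °C steps up to 60 °C and normalised to pre-quench Cy3 and control constructs. Four replicates were combined by inverse-variance weighting, and fitted temperatures were raised by 9.35 °C to match UV melts.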

[2] = melting temperature; fluorescence melt of hairpins on a sequencing array, two-state fit, raised by 9.35 °C to match UV melts; details: sodium 0.088 M
Outline: as §1

Sequence | folding enthalpy [1] | Tm [2]
GTTGCACGAAAGTGAAC (((.(((....)))))) | -14.1 kcal/mol | 39.2 °C
GAGAACCGAAAGGTGCTC (((.(((....))).))) | -34.3 kcal/mol | 56.5 °C
GCGCCACGAAAGTGTCGC (((.(((....))).))) | -41.7 kcal/mol | 63.3 °C
GTACACGAAAGTGTAC ((((((....)))))) | -30.2 kcal/mol | 68.3 °C
GCCGTGACGAAAGTCGGC (((..(((....)))))) | -23.3 kcal/mol | 57.1 °C
GCGCCGCGAAAGCGTGGC ((..(((....)))..)) | -14.9 kcal/mol | 51.7 °C
GATCTGTCTTCAGATC ((((((....)))))) | -38.7 kcal/mol | 51.4 °C
GATGGCGAAAGCCGGATC ((((((....)))..))) | -10.2 kcal/mol | 37 °C
GGGGTAGGAAACTGCCCC ((((.((....)).)))) | -47.3 kcal/mol | 57.2 °C
GCACCTGGAAACAGGTAC (.(((((....))))).) | -13.2 kcal/mol | 40.9 °C
GACTTCCGAAAGGATGTC (((.(((....))).))) | -40.7 kcal/mol | 52.8 °C
GATCGCCGTAGCGATC ((((((....)))))) | -45 kcal/mol | 69.2 °C
GATCGTTAATACGATC ((((((....)))))) | -36.3 kcal/mol | 54.6 °C
GGTCTCGAAAGAGAACC ((((((....))).))) | -19 kcal/mol | 50 °C
GATCAGCCTGCTGATC ((((((....)))))) | -41.5 kcal/mol | 64.1 °C
GGATATGGAAACATATTC (.(((((....))))).) | -22.2 kcal/mol | 36.9 °C
GGTGGTGGAAACATCGCC ((.(.((....)).).)) | -27.4 kcal/mol | 44.6 °C
GCGATAGGAAACTATCGC (((((((....))))))) | -57.2 kcal/mol | 65.9 °C
GATCGTAGGGACGATC ((((((....)))))) | -31.6 kcal/mol | 56 °C

Sequence | folding enthalpy [1] | Tm [2]
GATAACGCGAAAGCGATC (((..(((....)))))) | -10.2 kcal/mol | 24.1 °C
GTGCTCGAAAGAGGTCAC ((((((....)))..))) | -15.8 kcal/mol | 35.5 °C
GGTTTCGAAAGAATAACC ((((((....)))..))) | -20.1 kcal/mol | 31.5 °C
GTCACAGGAAACTGTAAC ((.((((....)))).)) | -17.3 kcal/mol | 30.9 °C
GGCATCGAAAGATATGCC ((((((....)))..))) | -28.1 kcal/mol | 47.5 °C
GATCTGGGGACAGATC ((((((....)))))) | -31.4 kcal/mol | 54.3 °C
GTGGCTGCGAAAGCACAC (((..(((....)))))) | -11.5 kcal/mol | 47.8 °C
GTGGGAGGAAACTCCTAC ((.((((....)))).)) | -25.1 kcal/mol | 46.8 °C
GATCCGGGAAACTGGGTC ((.((.(....).)).)) | -30.1 kcal/mol | 40 °C
GCCCCGCGAAAGCAGCGC ((.(.((....)).).)) | -14.2 kcal/mol | 39.7 °C
GCCGTGGGAAACTGCGGC ((((..(....)..)))) | -28.5 kcal/mol | 53.9 °C
GCAATCGAAAGATTCTGC ((((((....)))..))) | -16 kcal/mol | 33.7 °C
GACAACGAAAGTTTGTC ((((((....))).))) | -27.6 kcal/mol | 47.3 °C
GGGAAGCGAAAGCTACCC (((.(((....))).))) | -30.7 kcal/mol | 59.3 °C
GGGTCCCCGAAAGGGCCC (((..(((....)))))) | -23.1 kcal/mol | 56 °C
GTTGTGACGAAAGTCAAC (((..(((....)))))) | -21.6 kcal/mol | 49.7 °C
GCAGGGCGAAAGCTCGGC ((.(.((....)).).)) | -20.6 kcal/mol | 59.2 °C
GACAGCGAAAGCTTTGTC ((((((....)))..))) | -16 kcal/mol | 37.5 °C
GCCGGGCGAAAGCATGGC (((..((....))..))) | -26.8 kcal/mol | 64.9 °C

Source: the array DNA melting data of Ke et al. (doi:10.1101/2024.01.08.574731)
